From ChEMBL document CHEMBL4715886, “Microwave-assisted efficient synthesis of pyrazole-fibrate derivatives as stimulators of glucose uptake in skeletal muscle cells” (2021) come the findings set out here.

Assay [1] concerns L6. Kind of assay: Induction of glucose uptake in rat L6 cells harboring GLUT4-myc assessed as glucose uptake at 10 uM relative to control. It counts as functional. The method, boiled down: (§1)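 L6-GLUT4myc rat skeletal muscle cells were exposed once to test compound at 10 µM. Glucose uptake was read and reported as fold increase and as percent stimulation over untreated control.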

Assay [2] has as its system L6. Kind of assay: Induction of glucose uptake in rat L6 cells harboring GLUT4-myc assessed as fold change in glucose uptake at 10 uM. Type of assay: functional. The method, boiled down: as §1
The target in assay [3] is T1, Solute carrier family 2, facilitated glucose transporter member 4 (Rattus norvegicus) (UniProt P19357).
T1 sequence (whole entry): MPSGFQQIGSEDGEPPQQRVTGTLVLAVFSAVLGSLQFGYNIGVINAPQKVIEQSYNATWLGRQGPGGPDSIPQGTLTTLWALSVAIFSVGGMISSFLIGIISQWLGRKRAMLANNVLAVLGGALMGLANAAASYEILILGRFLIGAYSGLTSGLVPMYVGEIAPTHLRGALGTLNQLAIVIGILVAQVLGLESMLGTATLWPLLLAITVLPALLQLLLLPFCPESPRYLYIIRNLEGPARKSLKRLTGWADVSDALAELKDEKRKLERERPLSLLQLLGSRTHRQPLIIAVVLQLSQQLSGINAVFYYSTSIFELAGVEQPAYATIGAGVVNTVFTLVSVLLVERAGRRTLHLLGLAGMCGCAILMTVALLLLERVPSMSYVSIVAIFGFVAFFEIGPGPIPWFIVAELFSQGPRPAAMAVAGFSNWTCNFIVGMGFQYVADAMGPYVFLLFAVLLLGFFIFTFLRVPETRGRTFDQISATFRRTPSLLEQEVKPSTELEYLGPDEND
Kind of assay: Induction of GLUT4 translocation in rat L6 cells harboring GLUT4-myc assessed as increase in surface level GLUT4myc at 10 uM after 16 hrs. Type of assay: cell-based.

Assay [4] relates to L6. Kind of assay: Induction of glucose uptake in rat L6 cells harboring GLUT4-myc assessed as fold change in glucose uptake at 500 uM. Type of assay: functional. The method, boiled down:
(§2)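 L6-GLUT4myc skeletal muscle cells were exposed to the reference agent at 500 µM. Glucose uptake was measured as fold increase and as percent stimulation relative to untreated control.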

The target of assay [5] is T1, Solute carrier family 2, facilitated glucose transporter member 4 (Rattus norvegicus). Kind of assay: Induction of GLUT4 translocation in rat L6 cells harboring GLUT4-myc assessed as fold change in increase of surface level GLUT4myc at 500 uM after 16 hrs. It counts as cell-based. The method, boiled down:
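L6-GLUT4myc myotubes were exposed for 16 h, and cell-surface GLUT4myc level was then measured. Experiments were done in triplicate and expressed as mean ± SE, with p relative to the unstimulated control.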

For assay [6], the system named is L6. Kind of assay: Induction of glucose uptake in rat L6 cells harboring GLUT4-myc assessed as glucose uptake at 500 uM relative to control. Type of assay: functional. The method, boiled down: as §2

Calls of active or inactive are those of the source. No cut-off for these calls is given here.

Turning to `CCOC(=O)C(C)(C)Oc1ccc(-c2nc3c(cnn3-c3ccc(C)c(C)c3)c(=O)[nH]2)cc1`, the Activity in the assay on L6 [1] is 12.9%.

As for `CCOC(=O)C(C)(C)Oc1ccc(-c2nc3c(cnn3-c3ccccc3)c(=O)[nH]2)cc1`, the “fold change (FC)” value in the assay on L6 [2] was 1.34. Also, in assay [3], the outcome was Active. For the same molecule, the Activity in the assay on L6 [1] was determined as 34.4%.

On to `CCOC(=O)COc1ccc(-c2nc3c(cnn3-c3ccc(F)cc3F)c(=O)[nH]2)cc1`, for which the Activity with L6 [1] was -1.6%. With `CCOC(=O)C(C)Oc1ccc(-c2nc3c(cnn3-c3ccc(F)cc3)c(=O)[nH]2)cc1` (configuration not stated), the Activity in the assay on L6 [1] worked out at 0.6%.

Turning to `CCOC(=O)C(C)Oc1ccc(-c2nc3c(cnn3-c3ccccc3)c(=O)[nH]2)cc1` (configuration not stated), in the assay with L6 [2], the “fold change (FC)” value was determined as 1.34. Besides, in assay [3], the outcome was Active. Further, the Activity with L6 [1] worked out at 34%. With `CCOC(=O)C(C)Oc1ccc(-c2nc3c(cnn3-c3ccc(F)cc3)c(=O)n2C)cc1` (configuration not stated), the Activity in the assay with L6 [1] was found to be 2.9%.

Turning to `CCOC(=O)COc1ccc(-c2nc3c(cnn3-c3ccc(OC)cc3)c(=O)[nH]2)cc1`, the Activity with L6 [1] turned out to be 13.1%. The same measure, in the same setting: the figure for `CCOC(=O)C(C)(C)Oc1ccc(-c2nc3c(cnn3-c3ccc(OC)cc3)c(=O)[nH]2)cc1` is 5%; for `CCOC(=O)C(C)Oc1ccc(-c2nc3c(cnn3-c3ccc(F)cc3F)c(=O)[nH]2)cc1` (configuration not stated) it is -14.7%; for `CCOC(=O)CCCOc1ccc(-c2nc3c(cnn3-c3ccc(F)cc3)c(=O)[nH]2)cc1` it is 6.4%. As to `CCOC(=O)COc1ccc(-c2nc3c(cnn3-c3ccccc3)c(=O)[nH]2)cc1`, the Activity in the assay on L6 [1] is reported as -8.6%. On to `CCOC(=O)CCCOc1ccc(-c2nc3c(cnn3-c3ccc(C)c(C)c3)c(=O)[nH]2)cc1`, for which the “fold change (FC)” value with L6 [2] amounted to 1.54. The outcome in assay [3] was Active. Further, in the assay with L6 [1], the Activity worked out at 54%. For `CCOC(=O)CCCOc1ccc(-c2nc3c(cnn3-c3ccc(F)cc3F)c(=O)[nH]2)cc1`, the Activity in the assay on L6 [1] came to 2.9%. As for `CCOC(=O)C(C)(C)Oc1ccc(-c2nc3c(cnn3-c3ccc(F)cc3)c(=O)[nH]2)cc1`, the Activity with L6 [1] worked out at 0.6%. Consider `CCOC(=O)C(C)Oc1ccc(-c2nc3c(cnn3-c3ccc(C)c(C)c3)c(=O)[nH]2)cc1` (configuration not stated), for which, in the assay with L6 [1], the Activity is on record as -17.2%. On the same count and under the same terms, the figure for `CCOC(=O)COc1ccc(-c2nc3c(cnn3-c3ccc(F)cc3)c(=O)[nH]2)cc1` is 23.7%. `CCOC(=O)C(C)(C)Oc1ccc(-c2nc3c(cnn3-c3ccc(F)cc3F)c(=O)[nH]2)cc1`: the Activity in the assay on L6 [1] is -12.8%. For the molecule `CCOC(=O)C(C)Oc1ccc(-c2nc3c(cnn3-c3ccc(OC)cc3)c(=O)[nH]2)cc1` (configuration not stated), in the assay with L6 [2], the “fold change (FC)” value was determined as 1.34. Besides, in assay [3], the outcome was Active. Besides, the Activity in the assay with L6 [1] was determined as 34.4%. Take `CCOC(=O)CCCOc1ccc(-c2nc3c(cnn3-c3ccc(OC)cc3)c(=O)[nH]2)cc1`: the Activity in the assay on L6 [1] stood at 10.4%. In the case of `CCOC(=O)COc1ccc(-c2nc3c(cnn3-c3ccc(C)c(C)c3)c(=O)[nH]2)cc1`, in the assay with L6 [1], the Activity is given as -16.8%. For `CCOC(=O)CCCOc1ccc(-c2nc3c(cnn3-c3ccccc3)c(=O)[nH]2)cc1`, in the assay with L6 [1], the Activity is listed as -8.3%. Consider `CN(C)C(=N)NC(=N)N` [METFORMIN], for which the “fold change (FC)” value in the assay on L6 [4] was found to be 1.48; in assay [5], 1.45. The Activity in the assay on L6 [6] turned out to be 48%.
